Reference: ChEMBL document CHEMBL1212892, “Tirucallane-type alkaloids from the bark of Dysoxylum laxiracemosum” (J Nat Prod, 2010)

Columns and labels:
Type in all cases: functional, cell-based
[1] = test system: HL-60; assay: Cytotoxicity against human HL60 cells after 48 hrs by MTT assay; conditions: HL-60, 48 h
Outline: (§1)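 Cells grown in RPMI-1640 or DMEM with 10% FBS, 37 °C, 5% CO2. Adherent cells seeded at 1 × 10^5 cells/mL and left 12 h to attach before dosing; suspension cells seeded just before dosing. Compound at 0.0625, 0.32, 1.6, 8 and 40 µM in triplicate for 48 h, cisplatin positive control. Viability by MTT; IC50 by Reed and Muench method.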

[2] = test system: SMMC-7721; assay: Cytotoxicity against human SMMC7721 cells after 48 hrs by MTT assay; conditions: SMMC-7721, 48 h; outline: as §1
[3] = test system: SW480; assay: Cytotoxicity against human SW480 cells after 48 hrs by MTT assay; conditions: SW480, 48 h; outline: as §1
[4] = test system: A549; assay: Cytotoxicity against human A549 cells after 48 hrs by MTT assay; conditions: A549, 48 h; outline: as §1
[5] = test system: MCF7; assay: Cytotoxicity against human MCF7 cells after 48 hrs by MTT assay; conditions: MCF7, 48 h; outline: as §1

CC(C)C(=O)c1cc([C@@H]2CC[C@]3(C)C4=CCC5C(C)(C)[C@H](O)CC[C@]5(C)[C@H]4CC[C@@]23C)c[nH]1 (stereo partly drawn) [LAXIRACEMOSIN A]
IC50 [1]: 3.1 µM | IC50 [2]: 9.5 µM | IC50 [3]: 7.2 µM | IC50 [4]: 5.4 µM | IC50 [5]: 16.8 µM

CC(C)C(=O)c1cc([C@@H]2CC[C@]3(C)C4=CCC5C(C)(C)C(=O)CC[C@]5(C)[C@H]4CC[C@@]23C)c[nH]1 (stereo partly drawn) [LAXIRACEMOSIN B]
IC50 [1]: 12.8 µM | IC50 [2]: 19 µM | IC50 [3]: > 20 µM | IC50 [4]: 13.4 µM | IC50 [5]: > 20 µM

CC(C)(O)C(=O)c1cc([C@@H]2CC[C@]3(C)C4=CCC5C(C)(C)[C@H](O)CC[C@]5(C)[C@H]4CC[C@@]23C)c[nH]1 (stereo partly drawn) [LAXIRACEMOSIN D]
IC50 [1]: 6.8 µM | IC50 [2]: > 20 µM | IC50 [3]: > 20 µM | IC50 [4]: > 20 µM | IC50 [5]: > 20 µM

C=C(C)C(=O)c1cc([C@@H]2CC[C@]3(C)C4=CCC5C(C)(C)[C@H](O)CC[C@]5(C)[C@H]4CC[C@@]23C)c[nH]1 (stereo partly drawn) [LAXIRACEMOSIN E]
IC50 [1]: 1.5 µM | IC50 [2]: 2.7 µM | IC50 [3]: 3.7 µM | IC50 [4]: 3.7 µM | IC50 [5]: 5.1 µM

CC1(C)C2CC=C3[C@H](CC[C@@]4(C)[C@H](c5c[nH]c(C=O)c5)CC[C@]34C)[C@@]2(C)CC[C@H]1O (stereo partly drawn) [LAXIRACEMOSIN F]
IC50 [1]: 15.7 µM | IC50 [2]: 15.6 µM | IC50 [3]: > 20 µM | IC50 [4]: > 20 µM | IC50 [5]: > 20 µM
